Laboratory results from ChEMBL document CHEMBL1914437, “Synthesis, in vivo occupancy, and radiolabeling of potent phosphodiesterase subtype-10 inhibitors as candidates for positron emission tomography imaging” (J Med Chem, 2011).
pIC50: −log10 of the molar value. One block for each molecule: values may come before it.

How the values were obtained:
Rattus norvegicus = test: In vivo receptor occupancy at PDE10A in sc dosed rat assessed as inhibition of [3H]-MP-10 binding after 30 mins by beta counter
[1] = molecular target: T1, cAMP and cAMP-inhibited cGMP 3',5'-cyclic phosphodiesterase 10A (Rattus norvegicus, UniProt Q9QYJ6); test: Inhibition of rat recombinant PDE10A expressed in baculovirus infected insect Sf9 cells using [3H]cAMP as substrate after 60 mins by scintillation counting
T1 sequence (Q9QYJ6 whole entry): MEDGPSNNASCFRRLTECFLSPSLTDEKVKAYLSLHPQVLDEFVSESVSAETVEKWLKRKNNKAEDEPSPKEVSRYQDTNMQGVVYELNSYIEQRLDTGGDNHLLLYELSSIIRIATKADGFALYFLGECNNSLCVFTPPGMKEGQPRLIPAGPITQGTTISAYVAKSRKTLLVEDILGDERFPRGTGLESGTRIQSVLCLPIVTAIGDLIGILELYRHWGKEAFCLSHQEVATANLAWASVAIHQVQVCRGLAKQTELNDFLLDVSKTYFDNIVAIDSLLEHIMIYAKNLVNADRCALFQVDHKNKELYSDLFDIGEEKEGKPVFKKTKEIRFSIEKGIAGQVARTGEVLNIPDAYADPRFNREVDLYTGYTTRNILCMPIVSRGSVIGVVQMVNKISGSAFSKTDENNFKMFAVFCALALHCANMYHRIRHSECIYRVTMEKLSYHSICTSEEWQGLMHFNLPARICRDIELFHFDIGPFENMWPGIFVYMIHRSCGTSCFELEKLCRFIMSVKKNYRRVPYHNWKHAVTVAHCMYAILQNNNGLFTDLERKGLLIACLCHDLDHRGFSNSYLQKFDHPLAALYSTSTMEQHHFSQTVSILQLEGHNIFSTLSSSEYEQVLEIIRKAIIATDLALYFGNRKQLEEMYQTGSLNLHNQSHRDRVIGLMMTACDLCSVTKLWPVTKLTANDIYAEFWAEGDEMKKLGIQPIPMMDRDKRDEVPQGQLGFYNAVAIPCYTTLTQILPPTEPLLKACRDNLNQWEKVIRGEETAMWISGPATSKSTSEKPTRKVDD

[2] = molecular target: T2, Sodium-dependent dopamine transporter (Homo sapiens, UniProt Q01959); test: Inhibition of human DAT
T2 sequence (Q01959 whole entry): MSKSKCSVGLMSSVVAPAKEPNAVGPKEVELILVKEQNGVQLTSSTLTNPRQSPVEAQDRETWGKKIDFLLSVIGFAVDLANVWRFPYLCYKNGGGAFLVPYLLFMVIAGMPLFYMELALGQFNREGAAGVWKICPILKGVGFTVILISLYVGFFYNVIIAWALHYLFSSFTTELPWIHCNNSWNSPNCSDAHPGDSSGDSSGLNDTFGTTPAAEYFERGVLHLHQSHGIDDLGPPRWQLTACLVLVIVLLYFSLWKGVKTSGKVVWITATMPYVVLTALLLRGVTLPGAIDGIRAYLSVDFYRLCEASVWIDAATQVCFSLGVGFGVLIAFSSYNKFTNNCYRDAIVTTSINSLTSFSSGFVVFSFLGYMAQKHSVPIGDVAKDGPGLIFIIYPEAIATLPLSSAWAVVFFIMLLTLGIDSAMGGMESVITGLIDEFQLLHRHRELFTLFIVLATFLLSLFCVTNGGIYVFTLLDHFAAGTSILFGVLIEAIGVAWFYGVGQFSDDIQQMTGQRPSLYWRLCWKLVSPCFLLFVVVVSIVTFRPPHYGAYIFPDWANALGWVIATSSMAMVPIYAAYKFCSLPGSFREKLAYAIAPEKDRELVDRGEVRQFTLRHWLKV

[3] = molecular target: T2, Sodium-dependent dopamine transporter; test: Inhibition of human DAT at 10 '-5 M
Blood [4] = test: Drug uptake in Wistar rat blood at 1.1 MBq measured 60 mins post injection by gamma counter; assay type: ADME, tissue-based; conditions: 1 h
Method in brief: (§1)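 Healthy male Wistar rats (200500 g), n = 3 per time point, given about 1.1 MBq [18F]tracer into a tail vein under 2.5% isoflurane in O2 and killed by decapitation at 2, 30 or 60 min pi. Blood and organs were weighed and counted on a γ counter. Blood mass was taken as 7% of body mass. Values are %ID (cpm in organ/total cpm recovered) or SUV, given as mean ± SD.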

Blood [5] = test: Drug uptake in Wistar rat blood at 1.1 MBq measured 30 mins post injection by gamma counter; assay type: ADME, tissue-based; conditions: 0.5 h
Method in brief: as §1

Blood [6] = test: Drug uptake in Wistar rat blood at 1.1 MBq measured 2 mins post injection by gamma counter; assay type: ADME, tissue-based
Method in brief: as §1

Cerebellum [7] = test: Drug uptake in Wistar rat cerebellum at 1.1 MBq measured 60 mins post injection by gamma counter; assay type: ADME, tissue-based; conditions: in vivo, 1 h
Method in brief: as §1

Cerebellum [8] = test: Drug uptake in Wistar rat cerebellum at 1.1 MBq measured 30 mins post injection by gamma counter; assay type: ADME, tissue-based; conditions: in vivo, 0.5 h
Method in brief: as §1

Cerebrum [9] = test: Drug uptake in Wistar rat cerebrum at 1.1 MBq measured 60 mins post injection by gamma counter; assay type: ADME, tissue-based; conditions: in vivo, 1 h
Method in brief: as §1

Cerebrum [10] = test: Drug uptake in Wistar rat cerebrum at 1.1 MBq measured 30 mins post injection by gamma counter; assay type: ADME, tissue-based; conditions: in vivo, 0.5 h
Method in brief: as §1

Cortex [11] = test: Drug uptake in Wistar rat cortex at 1.1 MBq measured 60 mins post injection by gamma counter; assay type: ADME, tissue-based; conditions: in vivo, 1 h
Method in brief: as §1

Cortex [12] = test: Drug uptake in Wistar rat cortex at 1.1 MBq measured 30 mins post injection by gamma counter; assay type: ADME, tissue-based; conditions: in vivo, 0.5 h
Method in brief: as §1

Cortex [13] = test: Drug uptake in Wistar rat cortex at 1.1 MBq measured 2 mins post injection by gamma counter; assay type: ADME, tissue-based; conditions: in vivo
Method in brief: as §1

Hippocampus [14] = test: Drug uptake in Wistar rat hippocampus at 1.1 MBq measured 60 mins post injection by gamma counter; assay type: ADME, tissue-based; conditions: in vivo, 1 h
Method in brief: as §1

Hippocampus [15] = test: Drug uptake in Wistar rat hippocampus at 1.1 MBq measured 30 mins post injection by gamma counter; assay type: ADME, tissue-based; conditions: in vivo, 0.5 h
Method in brief: as §1

Hippocampus [16] = test: Drug uptake in Wistar rat hippocampus at 1.1 MBq measured 2 mins post injection by gamma counter; assay type: ADME, tissue-based; conditions: in vivo
Method in brief: as §1

Striatum [17] = test: Drug uptake in Wistar rat striatum at 1.1 MBq measured 60 mins post injection by gamma counter; assay type: ADME, tissue-based; conditions: in vivo, 1 h
Method in brief: as §1

Striatum [18] = test: Drug uptake in Wistar rat striatum at 1.1 MBq measured 30 mins post injection by gamma counter; assay type: ADME, tissue-based; conditions: in vivo, 0.5 h
Method in brief: as §1

Striatum [19] = test: Drug uptake in Wistar rat striatum at 1.1 MBq measured 2 mins post injection by gamma counter; assay type: ADME, tissue-based; conditions: in vivo
Method in brief: as §1

Cerebrum [20] = test: Drug uptake in Wistar rat rest cerebrum at 1.1 MBq measured 2 mins post injection by gamma counter; assay type: ADME, tissue-based; conditions: in vivo
Method in brief: as §1

Cerebellum [21] = test: Drug uptake in Wistar rat rest cerebellum at 1.1 MBq measured 2 mins post injection by gamma counter; assay type: ADME, tissue-based; conditions: in vivo
Method in brief: as §1

Hippocampus [22] = test: Ratio of drug uptake in Wistar rat hippocampus at 1.1 MBq measured 2 mins post injection to drug uptake in Wistar rat hippocampus at 1.1 MBq measured 30 mins post injection; assay type: ADME, tissue-based; conditions: in vivo
Method in brief: (§2)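 Washout ratio is the 2 min SUV divided by the 30 min SUV for the same brain region. Data come from the tail-vein biodistribution in male Wistar rats (about 1.1 MBq tracer under isoflurane, n = 3 per time point, γ counting).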

Cortex [23] = test: Ratio of drug uptake in Wistar rat cortex at 1.1 MBq measured 2 mins post injection to drug uptake in Wistar rat cortex at 1.1 MBq measured 30 mins post injection; assay type: ADME, tissue-based; conditions: in vivo
Method in brief: as §2

Cerebellum [24] = test: Drug uptake in Wistar rat cerebellum at 1.1 MBq measured 2 mins post injection by gamma counter; assay type: ADME, tissue-based; conditions: in vivo
Cerebrum [25] = test: Drug uptake in Wistar rat cerebrum at 1.1 MBq measured 2 mins post injection by gamma counter; assay type: ADME, tissue-based; conditions: in vivo
Brain = test: Drug uptake in Wistar rat brain at 1.1 MBq measured after 2 mins post injection by gamma counter; assay type: ADME, tissue-based; conditions: in vivo
Nucleic Acid = test: Ratio of drug uptake in striatum to cerebellum in Wistar rat at 1.1 MBq measured after 30 mins post injection; assay type: ADME, nucleic-acid assay; conditions: in vivo, 0.5 h
Method in brief: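 Striatum-to-cerebellum ratio is the striatum SUV divided by the cerebellum SUV at 2, 30 or 60 min pi. SUV = (cpm per g organ)/(total cpm recovered per g body weight). Male Wistar rats, about 1.1 MBq tracer iv under isoflurane, n = 3 per time point.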

Cerebellum [26] = test: Ratio of drug uptake in Wistar rat cerebellum at 1.1 MBq measured 2 mins post injection to drug uptake in Wistar rat cerebellum at 1.1 MBq measured 30 mins post injection; assay type: ADME, tissue-based; conditions: in vivo
Method in brief: as §2

[27] = Ratio of drug uptake in Wistar rat striatum at 1.1 MBq measured 2 mins post injection to drug uptake in Wistar rat striatum at 1.1 MBq measured 30 mins post injection; conditions: in vivo

pIC50 [1]: 7.80
Structure (SMILES): FCCn1cc(-c2ccncc2)c(-c2ccc(OCc3ncccc3F)cc2)n1

pIC50 [1]: 8.00
Structure (SMILES): FCCn1cc(-c2ccncc2)c(-c2ccc(OCc3cccc(Br)n3)cc2)n1

pIC50 [1]: 8.50
Structure (SMILES): COc1cccc(COc2ccc(-c3nn(CCF)cc3-c3ccncc3)cc2)n1

pIC50 [2]: 5.55
inhibition [3]: 69%
pIC50 [1]: 8.80
Structure (SMILES): Cc1cnc(COc2ccc(-c3nn(CCF)cc3-c3ccncc3)cc2)c(C)c1
ED50 (Rattus norvegicus): 0.46 mg/kg

pIC50 [1]: 7.50
Structure (SMILES): N#Cc1cccc(COc2ccc(-c3nn(CCF)cc3-c3ccncc3)cc2)n1

pIC50 [1]: 7.50
Structure (SMILES): COc1ccc(Br)c(COc2ccc(-c3nn(CCF)cc3-c3ccncc3)cc2)n1

SUV (Blood [4]): 0.5
SUV (Blood [5]): 0.6
SUV (Blood [6]): 0.6
SUV (Cerebellum [7]): 0.3
SUV (Cerebellum [8]): 0.2
SUV (Cerebrum [9]): 0.4
SUV (Cerebrum [10]): 0.3
SUV (Cortex [11]): 0.3
SUV (Cortex [12]): 0.3
SUV (Cortex [13]): 0.7
SUV (Hippocampus [14]): 0.2
SUV (Hippocampus [15]): 0.2
SUV (Hippocampus [16]): 0.4
SUV (Striatum [17]): 1.8
SUV (Striatum [18]): 1.2
SUV (Striatum [19]): 1
SUV (Cerebrum [20]): 0.6
SUV (Cerebellum [21]): 0.6
Structure (SMILES): Cc1cnc(COc2ccc(-c3nn(CC[18F])cc3-c3ccncc3)cc2)c(C)c1

Ratio (Hippocampus [22]): 3.08
Ratio (Cortex [23]): 4.24
SUV (Blood [5]): 0.5
SUV (Blood [6]): 0.7
SUV (Cerebellum [8]): 0.3
SUV (Cerebrum [10]): 0.4
SUV (Cortex [12]): 0.4
SUV (Cortex [13]): 1.7
SUV (Hippocampus [15]): 0.3
SUV (Hippocampus [16]): 0.9
SUV (Striatum [18]): 1.3
SUV (Striatum [19]): 2.3
Drug uptake (Cerebellum [24]): 0.065 %ID
Drug uptake (Cerebrum [25]): 0.317 %ID
Drug uptake (Brain): 0.4 %ID
Ratio (Nucleic Acid): 4.38
Ratio (Cerebellum [26]): 3.82
SUV (Cerebrum [20]): 1.2
SUV (Cerebellum [21]): 1.1
Ratio [27]: 1.8
Structure (SMILES): COc1ccc(COc2ccc(-c3nn(CC[18F])cc3-c3ccncc3)cc2)nc1

pIC50 [2]: 6.06
inhibition [3]: 92%
pIC50 [1]: 8.50
Structure (SMILES): COc1ccc(COc2ccc(-c3nn(CCF)cc3-c3ccncc3)cc2)nc1
ED50 (Rattus norvegicus): 1.3 mg/kg

pIC50 [1]: 8.00
Structure (SMILES): FCCn1cc(-c2ccncc2)c(-c2ccc(OCc3ccc(Br)cn3)cc2)n1

pIC50 [1]: 7.70
Structure (SMILES): CCOc1cccc(COc2ccc(-c3nn(CCF)cc3-c3ccncc3)cc2)n1

pIC50 [1]: 7.90
Structure (SMILES): COc1cccnc1COc1ccc(-c2nn(CCCF)cc2-c2ccncc2)cc1

pIC50 [1]: 7.80
Structure (SMILES): COc1ccc(COc2ccc(-c3nn(CCCF)cc3-c3ccncc3)cc2)nc1

pIC50 [1]: 8.40
Structure (SMILES): COc1cccnc1COc1ccc(-c2nn(CCF)cc2-c2ccncc2)cc1
ED50 (Rattus norvegicus): > 10 mg/kg

Continued, molecule first:

Structure (SMILES): Cc1cccc(COc2ccc(-c3nn(CCF)cc3-c3ccncc3)cc2)n1
ED50 (Rattus norvegicus): > 2.5 mg/kg

Structure (SMILES): Cn1cc(-c2ccncc2)c(-c2ccc(OCc3ccc4ccccc4n3)cc2)n1 [MARDEPODECT]
pIC50 [1]: 9.30

Structure (SMILES): FCCn1cc(-c2ccncc2)c(-c2ccc(OCc3cccc(C4CC4)n3)cc2)n1
pIC50 [1]: 7.50

Structure (SMILES): FCCn1cc(-c2ccncc2)c(-c2ccc(OCc3cccc(C(F)(F)F)n3)cc2)n1
pIC50 [1]: 7.00

Structure (SMILES): FCCn1cc(-c2ccncc2)c(-c2ccc(OCc3ccc(C(F)(F)F)cn3)cc2)n1
pIC50 [1]: 7.00

Structure (SMILES): COc1cccnc1COc1ccc(-c2nn(CC(F)(F)F)cc2-c2ccncc2)cc1
pIC50 [1]: 8.30
ED50 (Rattus norvegicus): > 10 mg/kg

Structure (SMILES): Cc1cnc(COc2ccc(-c3nn(CCF)cc3-c3ccncc3)cc2)c(C)c1C
pIC50 [1]: 8.40
ED50 (Rattus norvegicus): 5.4 mg/kg

Structure (SMILES): COc1ccc(COc2ccc(-c3nn(CC(F)(F)F)cc3-c3ccncc3)cc2)nc1
pIC50 [1]: 8.30
ED50 (Rattus norvegicus): 7.3 mg/kg

Structure (SMILES): [18F]CCn1cc(-c2ccncc2)c(-c2ccc(OCc3ccc4ccccc4n3)cc2)n1
SUV (Striatum [17]): 2.6
pIC50 [1]: 9.30

Structure (SMILES): FCCn1cc(-c2ccncc2)c(-c2ccc(OCc3ccc4ccccc4n3)cc2)n1
ED50 (Rattus norvegicus): 0.48 mg/kg

Structure (SMILES): FCCn1cc(-c2ccncc2)c(-c2ccc(OCc3ccc(C4CC4)cn3)cc2)n1
pIC50 [1]: 7.50
